Data from ChEMBL document CHEMBL4020833, “A Systematic Exploration of Macrocyclization in Apelin-13: Impact on Binding, Signaling, Stability, and Cardiovascular Effects” (J Med Chem, 2018).
Calls of active or inactive are those of the source. No cut-off for these calls is given here. Starred links: 1 amine or outer side, 2 acyl side, 3 side chain; linkers in the order of their positions; H or OH if unused. Positions of bridges follow the written chain, without caps; N, C: chain ends. Non-standard residues stand in square brackets, D forms with d. Residues, ends and D or L forms follow the SMILES beside them. X2 = N=C(N)NCCC[C@@H](C(=O)[*:2])N(CC=[*:3])[*:1]; X4 = O=C([C@H](CO)N(CC=[*:3])[*:1])[*:2]; AllylGly = C=CC[C@H](N)C(=O)O; pGlu = O=C1CC[C@@H](C(=O)O)N1; Nle = CCCC[C@H](N)C(=O)O

How the values were obtained:
Heart [1] = test: Inotropic activity in Langendorff isolated-perfused Sprague-Dawley rat heart assessed as drug level causing maximum increase in left ventricular developed pressure efficacy relative to baseline control; format: functional
How it was run: (§1)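 Sprague-Dawley rat hearts isolated and perfused in Langendorff mode with increasing peptide concentrations from 0.001 to 0.3 nM. Increase in left ventricular developed pressure recorded as the inotropic read-out, expressed as % from baseline; compared with buffer by unpaired parametric t test.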

[2] = AUC in Sprague-Dawley rat at 3 mg/kg, iv measured up to 120 mins by LC-MS/MS analysis; format: ADME, organism-based; design: dose 3 mg/kg, time < 2 hr, route intravenous; details: in vivo
How it was run: (§2)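 Male Sprague-Dawley rats (250-350g) under intramuscular ketamine/xylazine (87/13 mg/kg); compound in 350 µL normal saline given via jugular vein. Carotid blood drawn into EDTA tubes at 1, 5, 10, 15, 30, 60, 120 min (1, 2, 5, 10, 15 min for Pyr-apelin-13), centrifuged for plasma, acetonitrile precipitation with internal standard, LC-MS/MS (ESI+, MRM).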

Heart [3] = test: Inotropic activity in Langendorff isolated-perfused Sprague-Dawley rat heart assessed as increase in left ventricular developed pressure efficacy at 0.03 nM relative to baseline control; format: functional; details: in the assay text read “0.003 nM” for “0.03 nM”; how it was run: as §1
[4] = Half life in rat plasma at 1 mM by UPLC-MS analysis; format: ADME, cell-free
How it was run: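 Male rat plasma incubated with peptide at 37 °C for 2, 4, 7, 24 h (or 10, 20, 60, 120 min for short-lived peptides); quenched with acetonitrile-ethanol (1:1) plus nicotinamide internal standard, then UPLC-MS. Percent remaining fitted to exponential decay for half-life; means ± SEM of three independent experiments. 1 mM is the stock solution.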

Apelin receptor [5] = target: T1, Apelin receptor (Homo sapiens, UniProt P35414); test: Activity at GFP10-tagged human APJ receptor expressed in HEK293 cells assessed as induction of RlucII-tagged beta-arrestin-2 recruitment after 30 mins by BRET assay; format: cell-based
T1 sequence (P35414 whole entry): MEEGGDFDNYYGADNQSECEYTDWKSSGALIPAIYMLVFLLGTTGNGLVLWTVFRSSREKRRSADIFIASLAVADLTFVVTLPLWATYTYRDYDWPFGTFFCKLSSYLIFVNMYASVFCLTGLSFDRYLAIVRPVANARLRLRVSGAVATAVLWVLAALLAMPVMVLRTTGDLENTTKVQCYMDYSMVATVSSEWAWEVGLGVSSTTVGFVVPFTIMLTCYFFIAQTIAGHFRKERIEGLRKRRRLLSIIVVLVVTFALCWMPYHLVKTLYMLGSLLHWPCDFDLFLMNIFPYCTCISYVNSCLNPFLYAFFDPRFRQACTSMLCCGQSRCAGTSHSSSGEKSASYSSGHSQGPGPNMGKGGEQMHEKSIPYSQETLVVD

Apelin receptor [6] = target: T1, Apelin receptor; test: Activity at human APJ receptor expressed in HEK293 cells assessed as dissociation of Galphai1 from Gbetagamma subunit after 5 mins by BRET assay; format: cell-based
Apelin receptor [7] = target: T1, Apelin receptor; test: Displacement of [125I]-[Nle75, Tyr77] Pyr1-apelin-13 from YFP-tagged human APJ receptor expressed in HEK293 cell membranes after 1 hr by gamma-counting method
[8] = Drug level in Sprague-Dawley rat plasma at 3 mg/kg, iv measured at 5 mins by LC-MS/MS; format: ADME, organism-based; how it was run: as §2
Apelin receptor [9] = target: T1, Apelin receptor; test: Induction of human HA-tagged APJ receptor internalization expressed in HEK293 cells after 30 mins by ELISA; format: cell-based
Rattus norvegicus [10] = test: Hypotensive activity in Sprague-Dawley rat assessed as reduction in systemic arterial blood pressure at 65 nmol/kg, iv administered over 10 secs; format: functional, organism-based
How it was run: (§3)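 Male Sprague-Dawley rats (250-350g) anesthetized with intramuscular ketamine/xylazine (87/13 mg/kg), kept on a thermostatic pad. Carotid catheter for arterial pressure; jugular bolus of saline vehicle, then 5 min later peptide (19.6 or 65 nmol/kg; 0.25 ml over 10 s), followed by a saline flush.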

Rattus norvegicus [11] = test: Hypotensive activity in Sprague-Dawley rat assessed as reduction in systemic arterial blood pressure at 19.5 or 65 nmol/kg, iv administered over 10 secs; format: functional; how it was run: as §3
Heart [12] = test: Inotropic activity in Langendorff isolated-perfused Sprague-Dawley rat heart assessed as increase in left ventricular developed pressure efficacy at 0.003 nM relative to baseline control; format: functional; how it was run: as §1

Row | Compound | Activity (Heart [1]) | half-life at 1000 µM [4] [h] | EC50 (Apelin receptor [5]) [nM] | EC50 (Apelin receptor [6]) [nM] | Ki (Apelin receptor [7]) [nM] | further results
1 | CSCC[C@H](NC(=O)[C@@H]1CCCN1C(=O)CNC(=O)[C@H](CCCCN)NC(=O)[C@H](Cc1cnc[nH]1)NC(=O)[C@H](CO)NC(=O)[C@H](CC(C)C)NC(=O)[C@H](CCCNC(=N)N)NC(=O)[C@@H]1CCCN1C(=O)[C@H](CCCNC(=N)N)NC(=O)[C@@H]1CCC(=O)N1)C(=O)N1CCC[C@H]1C(=O)N[C@@H](Cc1ccccc1)C(=O)O | 30 pM |  |  |  |  | AUC at 2 h [2]: 3.33 ng·h/mL; Efficacy (Heart [3]): 81%
2 | CCCC[C@H](NC(=O)[C@@H]1CCCN1C(=O)CNC(=O)[C@@H]1C/C=C\CN(C(=O)[C@@H]2CCCN2C(=O)[C@H](CCCNC(=N)N)NC(=O)[C@@H]2CCC(=O)N2)[C@@H](CCCNC(=N)N)C(=O)N[C@@H](CC(C)C)C(=O)N[C@@H](CO)C(=O)N[C@@H](Cc2cnc[nH]2)C(=O)N1)C(=O)N1CCC[C@H]1C(=O)N[C@@H](Cc1ccccc1)C(=O)O ([pGlu]RP[X2]LSH[AllylGly]GP[Nle]PF-OH; staple (Z) 4-8) |  | 7.7 | 512 | 19 | 9.1 | 
3 | C=CC[C@H](NC(=O)[C@@H]1CCCN1C(=O)[C@H](CCCC)NC(=O)[C@@H]1CCCN1C(=O)[C@H](CC=C)NC(=O)[C@H](CCCCN)NC(=O)[C@H](Cc1cnc[nH]1)NC(=O)[C@H](CO)NC(=O)[C@H](CC(C)C)NC(=O)[C@H](CCCNC(=N)N)NC(=O)[C@@H]1CCCN1C(=O)[C@H](CCCNC(=N)N)NC(=O)[C@@H]1CCC(=O)N1)C(=O)O ([pGlu]RPRLSHK[AllylGly]P[Nle]P[AllylGly]-OH) |  | 2.4 | 145 | 2 | 2.1 | 
4 | CCCC[C@@H]1NC(=O)[C@@H]2CCCN2C(=O)[C@@H](NC(=O)[C@H](CCCCN)NC(=O)[C@H](Cc2cnc[nH]2)NC(=O)[C@H](CO)NC(=O)[C@H](CC(C)C)NC(=O)[C@H](CCCNC(=N)N)NC(=O)[C@@H]2CCCN2C(=O)[C@H](CCCNC(=N)N)NC(=O)[C@@H]2CCC(=O)N2)C/C=C\C[C@@H](C(=O)O)NC(=O)[C@@H]2CCCN2C1=O [listing 1 of 2 here] |  | 8.6 |  |  |  | concentration at 5 min [8]: 5.6 µM; EC50 (Apelin receptor [9]; hek293): 469 nM; EC50 (Apelin receptor [5]; hek293): 272 nM; AUC at 2 h [2]: 4100 ng·h/mL; EC50 (Apelin receptor [6]; hek293): 19 nM; Ki (Apelin receptor [7]; hek293): 1.1 nM
5 | CCCC[C@@H]1NC(=O)[C@@H]2CCCN2C(=O)[C@@H](NC(=O)[C@@H](CCCCN)NC(=O)[C@H](Cc2cnc[nH]2)NC(=O)[C@H](CO)NC(=O)[C@H](CC(C)C)NC(=O)[C@H](CCCNC(=N)N)NC(=O)[C@@H]2CCCN2C(=O)[C@H](CCCNC(=N)N)NC(=O)[C@@H]2CCC(=O)N2)C/C=C\C[C@@H](C(=O)O)NC(=O)[C@@H]2CCCN2C1=O |  |  |  |  |  | Activity (Rattus norvegicus [10]): Active
6 | CCCC[C@@H]1NC(=O)[C@@H]2CCCN2C(=O)CNC(=O)[C@@H](NC(=O)[C@H](Cc2cnc[nH]2)NC(=O)[C@H](CO)NC(=O)[C@H](CC(C)C)NC(=O)[C@H](CCCNC(=N)N)NC(=O)[C@@H]2CCCN2C(=O)[C@H](CCCNC(=N)N)NC(=O)[C@@H]2CCC(=O)N2)C/C=C\C[C@@H](C(=O)N[C@@H](Cc2ccccc2)C(=O)O)NC1=O ([pGlu]RPRLSH[AllylGly]GP[Nle][AllylGly]F-OH; staple (Z) 8-12) |  | 4.6 | 825 | 30 | 14 | 
7 | CCCC[C@H](NC(=O)[C@@H]1C/C=C\CN(C(=O)[C@H](CC(C)C)NC(=O)[C@H](CCCNC(=N)N)NC(=O)[C@@H]2CCCN2C(=O)[C@H](CCCNC(=N)N)NC(=O)[C@@H]2CCC(=O)N2)[C@@H](CO)C(=O)N[C@@H](Cc2cnc[nH]2)C(=O)N[C@@H](CCCCN)C(=O)NCC(=O)N1)C(=O)N1CCC[C@H]1C(=O)N[C@@H](Cc1ccccc1)C(=O)O ([pGlu]RPRL[X4]HKG[AllylGly][Nle]PF-OH; staple (Z) 6-10) |  | > 24 |  |  | 188 | 
8 | CCCC[C@H](NC(=O)[C@@H]1C/C=C\C[C@H](NC(=O)[C@H](CC(C)C)NC(=O)[C@H](CCCNC(=N)N)NC(=O)[C@@H]2CCCN2C(=O)[C@H](CCCNC(=N)N)NC(=O)[C@@H]2CCC(=O)N2)C(=O)N[C@@H](Cc2cnc[nH]2)C(=O)N[C@@H](CCCCN)C(=O)NCC(=O)N1)C(=O)N1CCC[C@H]1C(=O)N[C@@H](Cc1ccccc1)C(=O)O ([pGlu]RPRL[AllylGly]HKG[AllylGly][Nle]PF-OH; staple (Z) 6-10) |  | 4.1 |  |  | 268 | 
9 | CCCC[C@H](NC(=O)[C@@H]1CCCN1C(=O)CNC(=O)[C@H](CCCCN)NC(=O)[C@H](Cc1cnc[nH]1)NC(=O)[C@H](CO)NC(=O)[C@@H]1C/C=C\C[C@H](N)C(=O)N[C@@H](CCCNC(=N)N)C(=O)N2CCC[C@H]2C(=O)N[C@@H](CCCNC(=N)N)C(=O)N1)C(=O)N1CCC[C@H]1C(=O)N[C@@H](Cc1ccccc1)C(=O)O |  | 0.8 | 834 | 23 | 5.7 | 
10 | CCCC[C@H](NC(=O)[C@@H]1CCCN1C(=O)CNC(=O)[C@H](CCCCN)NC(=O)[C@@H]1C/C=C\C[C@H](NC(=O)[C@H](CCCNC(=N)N)NC(=O)[C@@H]2CCC(=O)N2)C(=O)N[C@@H](CCCNC(=N)N)C(=O)N[C@@H](CC(C)C)C(=O)N[C@@H](CO)C(=O)N1)C(=O)N1CCC[C@H]1C(=O)N[C@@H](Cc1ccccc1)C(=O)O | Active | 3.9 |  |  |  | Activity (Rattus norvegicus [11]): <=40 mmHg
11 | CCCC[C@@H]1NC(=O)[C@@H]2CCCN2C(=O)[C@@H](NC(=O)[C@H](CCCCN)NC(=O)[C@H](Cc2cnc[nH]2)NC(=O)[C@H](CO)NC(=O)[C@H](CC(C)C)NC(=O)[C@H](CCCNC(=N)N)NC(=O)[C@@H]2CCCN2C(=O)[C@H](CCCNC(=N)N)NC(=O)[C@@H]2CCC(=O)N2)CCN(S(=O)(=O)c2ccccc2[N+](=O)[O-])C/C=C\C[C@@H](C(=O)O)NC(=O)[C@@H]2CCCN2C1=O | 3 pM | 6.8 | 57 | 1.3 | 0.15 | Activity (Rattus norvegicus [11]): <=40 mmHg; concentration at 5 min [8]: 2.5 µM; EC50 (Apelin receptor [9]): 45 nM; AUC at 2 h [2]: 2800 ng·h/mL
12 | CC(C)C[C@H](NC(=O)[C@H](CCCNC(=N)N)NC(=O)[C@@H]1CCCN1C(=O)[C@H](CCCNC(=N)N)NC(=O)[C@@H]1CCC(=O)N1)C(=O)N[C@@H](CO)C(=O)N[C@H]1C/C=C\C[C@@H](C(=O)N2CCC[C@H]2C(=O)N[C@@H](Cc2ccccc2)C(=O)O)NC(=O)[C@@H]2CCCN2C(=O)CNC(=O)[C@H](CCCCN)NC1=O ([pGlu]RPRLS[AllylGly]KGP[AllylGly]PF-OH; staple (Z) 7-11) |  | 6.6 | 400 | 20 | 1.4 | 
13 | CCCC[C@@H]1NC(=O)[C@@H]2CCCN2C(=O)[C@@H](NC(=O)[C@H](CCCCN)NC(=O)[C@H](Cc2cnc[nH]2)NC(=O)[C@H](CO)NC(=O)[C@H](CC(C)C)NC(=O)[C@H](CCCNC(=N)N)NC(=O)[C@@H]2CCCN2C(=O)[C@H](CCCNC(=N)N)NC(=O)[C@@H]2CCC(=O)N2)C/C=C\C[C@@H](C(=O)O)NC(=O)[C@@H]2CCCN2C1=O [listing 2 of 2 here] | 3 pM |  |  |  |  | Efficacy (Heart [12]): 217%
